PP1 counter: counter-screen for PP5 inhibitors: inhibitors of human PP1-alpha; hit rate 0.9% among 320,000; inhibition, % at 6.7 µM; purified PP1alpha, OMFP fluorescence; AID 2235;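 active = inhibition above the mean inhibition of all tested compounds plus 3 SD, computed separately for each screening campaign, cut at about 15% in these data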
NS3 helicase inh: HCV NS3 helicase inhibition; NS3 helicase DNA unwinding, Cy5 molecular beacon fluorescence; inhibition, % at 10.9 µM; hit rate 0.56% among 290,000;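 active = inhibition above the mean of all tested compounds plus 3 SD, set per campaign, cut at about 35% in these data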;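 note: 0% = DMSO wells and 100% = thioflavine S control wells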
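test system = hepatitis C virus NS3 helicase domain fragment enzyme | reagent = annealed dual-labelled DNA beacon duplex, ATP-started | times = 1 h at 25 °C | detection = Cy5 fluorescence, 0 and 60 min reads | read-out basis = percent inhibition from t60/t0 fluorescence ratio | control set = DMSO and thioflavine S | replication = one well per compound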
HIF act: HIF pathway transcriptional activation; U2OS HRE-luciferase reporter, luminescence; normalized: DMSO 0%, desferrioxamine 100%; activation, % at 7.5 µM (by protocol); hit rate 0.32% among 300,000; AID 1910;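 active = mean activation of at least 10% of the iron chelator positive control signal, with at least half of replicates also reaching 10%; inconclusive = mean and replicate majority disagree about reaching 10%; inactive = mean and most replicates under 10%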
PP5 primary: inhibitors of human protein phosphatase 5 (PP5); P53041; inhibition, % at 6.7 µM; purified PP5c, OMFP substrate fluorescence; hit rate 0.18% among 320,000;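 active = inhibition above the campaign's mean inhibition across all tested compounds plus 3 SD, cut at about 9.5% in these data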;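 note: 0% = DMSO only and 100% = 100 µM cantharidin control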
Target sequence (P53041 whole entry, looked up): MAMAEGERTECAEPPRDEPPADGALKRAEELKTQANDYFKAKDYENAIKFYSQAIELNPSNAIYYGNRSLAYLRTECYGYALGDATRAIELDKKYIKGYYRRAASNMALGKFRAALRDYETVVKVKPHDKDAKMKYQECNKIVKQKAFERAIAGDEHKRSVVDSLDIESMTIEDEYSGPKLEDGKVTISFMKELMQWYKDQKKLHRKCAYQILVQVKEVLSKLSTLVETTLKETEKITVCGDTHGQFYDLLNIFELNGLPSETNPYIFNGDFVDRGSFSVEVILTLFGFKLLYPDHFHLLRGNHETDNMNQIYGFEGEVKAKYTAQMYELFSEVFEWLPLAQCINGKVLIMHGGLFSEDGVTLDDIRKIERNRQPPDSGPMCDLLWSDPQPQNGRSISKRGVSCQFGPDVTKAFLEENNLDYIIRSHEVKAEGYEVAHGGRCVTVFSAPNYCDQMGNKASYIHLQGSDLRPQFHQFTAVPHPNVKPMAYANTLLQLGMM
DNA FID counter-1: displaces DNA intercalator in HCV helicase counter-screen; DNA fluorescent intercalator displacement, fluorescence; inhibition, % at 7.9 µM; hit rate 0.17% among 290,000; AID 1845;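 note: 0% = vehicle and 100% = reference compound; higher means more ethidium bromide displaced from hairpin DNA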
NS3 helicase cf: confirmation of Hepatitis C virus NS3 helicase inhibitors; shares compounds with NS3 helicase inh; NS3 helicase DNA unwinding, Cy5 molecular beacon fluorescence; inhibition, % at 10.9 µM; hit rate 31% among 1,600; AID 1943;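 active = inhibition above the mean of all tested compounds plus 3 SD, cutoff set per campaign, cut at about 36% in these data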
DNA FID counter-2: displaces DNA intercalator in HCV helicase counter-screen. shares compounds with NS3 helicase inh. DNA fluorescent intercalator displacement, fluorescence. inhibition, % at 7.9 µM. hit rate 4% among 1,600;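 note: 0% = vehicle and 100% = reference compound; higher means more displacement of ethidium bromide from the DNA hairpin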
DNA FID DR: displaces fluorescent intercalator from DNA, HCV helicase counter-screen; 120 tested, under 10 active; AID 2172; IC50, µM; fluorescent intercalator displacement from DNA, fluorescence; shares compounds with NS3 helicase inh; call rule not given here
Starred values were filed as active, the others as inactive; ? = inconclusive; · = not tested or not shown. Hits are enriched below; roughly 1.9% of the tested compounds scored in any of these assays. Cut-off read from the data, not from the text of the source, unless noted: active = inhibition above about 37%; inactive = the rest.

SMILES	PP1 counter	NS3 helicase inh	HIF act	PP5 primary	DNA FID counter-1	NS3 helicase cf	DNA FID counter-2	others
COc1ccccc1NC(=O)c1ccc2c(c1)nnn2C	3.8	-5.1	0.7	5.4	-3.0	·	·
COc1ccc(N2C(=O)CC2(C#N)c2ccc(OCc3ccccc3)cc2)cc1 (stereo not given)	5.0	-0.2	-0.3	5.1	-5.8	·	·
COc1ccccc1CCNC(=O)CSc1ccc(-c2cccs2)nn1	-3.0	44.5*	0.2	-1.2	-25.6	-10.4	-14.1
CSc1sccc1/C=N/O	-1.9	6.2	0.5	-0.7	-0.9	·	·
CCOC(=O)Cc1csc(N/N=C\c2ccc(N(C)C)cc2)n1	3.2	49.8*	0.8	-1.9	-19.8	-15.9	2.0
O=S(=O)(O)c1nc2ccccc2n1Cc1cccc2ccccc12	-2.1	43.3*	0.3	-0.2	-26.6	61.9*	-20.6
COc1ccc(Cc2nnc(NC(=O)C3CC(=O)N(c4ccc(OC)cc4)C3)s2)cc1 (stereo not given)	0.8	1.7	0.6	0.2	-45.1	·	·
COc1ccc(Br)cc1/C=N/NC(=O)c1cc(Br)ccc1O	0.1	-4.1	-0.1	0.3	-3.5	·	·
Cc1ccc(-n2c(SCC(=O)O)nc3sc4c(c3c2=O)C(C)CCC4)cc1 (stereo not given)	10.1	55.4*	0.5	3.0	-16.2	65.6*	-14.8
CCn1cc(C(=O)Nc2ccc(OC)c(S(=O)(=O)N3CCCCC3)c2)c(=O)c2ccc(C)nc21	-1.0	8.4	-0.1	-1.5	-1.4	·	·
Cc1cccc(NC(=S)Nc2ccc(N3CCOCC3)cc2)c1C	-3.2	40.2*	1.1	2.2	-2.8	-13.9	-1.6
CC(=S)c1c(C)cc2cc(C)ccn12	-4.1	9.1	0.1	3.5	-2.0	·	·
CCn1cnc2cc(NS(=O)(=O)c3ccc(C)cc3)ccc21	-4.9	4.5	-0.6	5.9	-9.7	·	·
CCOc1ccc(NC(=O)c2sc3nc(C)nc(N4CCOCC4)c3c2C)cc1	1.4	-7.3	-0.4	3.3	-45.9	·	·
O=S(=O)(Cc1noc(-c2ccc(Cl)cc2)n1)Cc1ccco1	-2.3	52.1*	1.2	1.1	-16.9	-11.1	0.3
COc1cccc(-c2cc(C(=O)N/N=C/c3ccco3)c3ccccc3n2)c1	-1.1	7.9	-0.1	3.7	-26.4	·	·
S=c1nc[nH]c2c1cnn2Cc1ccccc1	·	40.6*	-26.5	·	-6.5	1.6	-3.9
COc1ccc(C=Nc2ccc3[nH]ncc3c2)c(O)c1	-2.2	3.6	0.6	1.2	5.9	·	·
COc1ccc(CCNC(=O)c2cc(-c3ccco3)nc3ccccc23)cc1	0.9	53.3*	-0.1	0.6	-30.8	6.6	-16.9
O=C(/C=C/c1ccco1)NC(=S)Nc1cccc(C(=O)O)c1	1.1	52.1*	0.7	-0.6	-12.7	30.1	10.8
O=C(O)c1cc(NC(=S)NC(=O)C(c2ccccc2)c2ccccc2)ccc1Cl	3.2	41.0*	·	-1.5	-27.9	76.5*	-4.5
Cc1ccc(Nc2cccccc2=O)cc1	-4.3	45.2*	3.0	-2.4	-6.5	-16.2	4.7
Cc1ccc(C(c2nnnn2C2CCCC2)N2c3ccccc3CC2C)cc1 (stereo not given)	3.6	-6.5	0.6	3.6	-22.3	·	·
CNc1ccc(Br)cc(C(=O)/C=C/c2ccc3c(c2)OCO3)c1=O	0.7	54.0*	-0.2	-1.6	-3.8	44.7*	4.2
Cc1ccc(C(=O)OC(C)CN2CCN(C)CC2)cc1 (stereo not given)	-1.4	-1.9	0.2	-0.2	7.8	·	·
CCCC1Nc2ccc(C(=O)O)cc2C2C=CCC12 (stereo not given)	2.0	26.7	-0.2	3.0	-5.6	·	·
CCCOc1ccc(-c2nc(SCc3ccccc3)[nH]c(=O)c2C#N)cc1OC	-0.3	36.5*	-0.9	1.4	-20.4	90.8*	-14.5	DNA FID DR=>79.4

Compound activity deposited in PubChem BioAssay by several laboratories.
